Data taken from ChEMBL document CHEMBL1143805, “Synthesis and antimicrobial activities of some novel 1,2,4-triazolo[3,4-b]-1,3,4-thiadiazoles and 1,2,4-triazolo[3,4-b]-1,3,4-thiadiazines carrying thioalkyl and sulphonyl phenoxy moieties” (2007).
Values after ≈ are worked out from the molar mass of the structure shown.

tested on: Escherichia coli; assay: Antibacterial activity against Escherichia coli ATCC 25922; type: functional; settings: not given
Summary of the method: (§1)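 MIC by serial dilution in Mueller-Hinton broth tubes, pH adjusted to 5.0 with phosphate buffer. A standardized bacterial suspension was inoculated and incubated 16-18 h at 37 °C, and MIC was read as the lowest concentration with no visible growth. Zones were also measured in agar wells on seeded plates, with compounds in DMSO and a DMSO control, triplicate plates, 37 °C for 3-4 days.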

| Structure (SMILES) | inhibition zone (IZ) [mm] |
| --- | --- |
| CCSc1ccc(OCc2nnc3sc(-c4ccc(OC)cc4)nn23)cc1 | <10 |
| CSc1ccc(OCc2nnc3sc(-c4ccc(C)cc4)nn23)cc1 | 16 |
| CS(=O)(=O)c1ccc(OCc2nnc3n2N=C(c2ccc(Cl)cc2)CS3)cc1 | <10 |

same assay, conditions: Escherichia coli, ATCC 25922

| MIC [µg/mL] | Structure (SMILES) |
| --- | --- |
| 25 (≈ 62.7 µM) | CCSc1ccc(OCc2nnc3sc(-c4ccc(OC)cc4)nn23)cc1 |
| 6.25 (≈ 17 µM) | CSc1ccc(OCc2nnc3sc(-c4ccc(C)cc4)nn23)cc1 |
| 25 (≈ 57.5 µM) | CS(=O)(=O)c1ccc(OCc2nnc3n2N=C(c2ccc(Cl)cc2)CS3)cc1 |

tested on: Staphylococcus aureus; assay: Antibacterial activity against Staphylococcus aureus ATCC 25923; type: functional; settings: not given; summary of the method: as §1

| Structure (SMILES) | inhibition zone (IZ) [mm] |
| --- | --- |
| CCSc1ccc(OCc2nnc3sc(-c4ccc(OC)cc4)nn23)cc1 | <10 |
| CSc1ccc(OCc2nnc3sc(-c4ccc(C)cc4)nn23)cc1 | 16 |
| CS(=O)(=O)c1ccc(OCc2nnc3n2N=C(c2ccc(Cl)cc2)CS3)cc1 | <10 |

same assay, conditions: Staphylococcus aureus, ATCC 25923

| MIC [µg/mL] | Structure (SMILES) |
| --- | --- |
| 25 (≈ 62.7 µM) | CCSc1ccc(OCc2nnc3sc(-c4ccc(OC)cc4)nn23)cc1 |
| 6.25 (≈ 17 µM) | CSc1ccc(OCc2nnc3sc(-c4ccc(C)cc4)nn23)cc1 |
| 25 (≈ 57.5 µM) | CS(=O)(=O)c1ccc(OCc2nnc3n2N=C(c2ccc(Cl)cc2)CS3)cc1 |

tested on: Pseudomonas aeruginosa; assay: Antibacterial activity against Pseudomonas aeruginosa ATCC 27853; type: functional; settings: not given; summary of the method: as §1

| Structure (SMILES) | inhibition zone (IZ) [mm] |
| --- | --- |
| CCSc1ccc(OCc2nnc3sc(-c4ccc(OC)cc4)nn23)cc1 | <10 |
| CSc1ccc(OCc2nnc3sc(-c4ccc(C)cc4)nn23)cc1 | 16 |
| CS(=O)(=O)c1ccc(OCc2nnc3n2N=C(c2ccc(Cl)cc2)CS3)cc1 | <10 |

same assay, conditions: Pseudomonas aeruginosa, ATCC 27853

| MIC [µg/mL] | Structure (SMILES) |
| --- | --- |
| 25 (≈ 62.7 µM) | CCSc1ccc(OCc2nnc3sc(-c4ccc(OC)cc4)nn23)cc1 |
| 6.25 (≈ 17 µM) | CSc1ccc(OCc2nnc3sc(-c4ccc(C)cc4)nn23)cc1 |
| 25 (≈ 57.5 µM) | CS(=O)(=O)c1ccc(OCc2nnc3n2N=C(c2ccc(Cl)cc2)CS3)cc1 |

tested on: Klebsiella pneumoniae; assay: Antibacterial activity against Klebsiella pneumoniae; type: functional; settings: not given; summary of the method: as §1

| Structure (SMILES) | inhibition zone (IZ) [mm] |
| --- | --- |
| CCSc1ccc(OCc2nnc3sc(-c4ccc(OC)cc4)nn23)cc1 | <10 |
| CSc1ccc(OCc2nnc3sc(-c4ccc(C)cc4)nn23)cc1 | 16 |
| CS(=O)(=O)c1ccc(OCc2nnc3n2N=C(c2ccc(Cl)cc2)CS3)cc1 | <10 |

same assay, conditions: Klebsiella pneumoniae

| MIC [µg/mL] | Structure (SMILES) |
| --- | --- |
| 25 (≈ 62.7 µM) | CCSc1ccc(OCc2nnc3sc(-c4ccc(OC)cc4)nn23)cc1 |
| 6.25 (≈ 17 µM) | CSc1ccc(OCc2nnc3sc(-c4ccc(C)cc4)nn23)cc1 |
| 25 (≈ 57.5 µM) | CS(=O)(=O)c1ccc(OCc2nnc3n2N=C(c2ccc(Cl)cc2)CS3)cc1 |

tested on: Aspergillus flavus; assay: Antifungal activity against Aspergillus flavus NCIM 524; type: functional; settings: not given
Summary of the method: (§2)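 Agar-well diffusion on Sabouraud agar at pH 5.7. Plates were lawned with a saline spore suspension (one loopful in 3 ml), decanted and dried 1 h at 37 °C. Compounds in DMSO went into punched wells, with a DMSO solvent control. Plates were run in triplicate and kept at 37 °C for 3-4 days, with inhibition-zone diameter as read-out.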

| Structure (SMILES) | inhibition zone (IZ) [mm] |
| --- | --- |
| CCSc1ccc(OCc2nnc3sc(-c4ccc(OC)cc4)nn23)cc1 | <10 |
| CSc1ccc(OCc2nnc3sc(-c4ccc(C)cc4)nn23)cc1 | 16 |
| CS(=O)(=O)c1ccc(OCc2nnc3n2N=C(c2ccc(Cl)cc2)CS3)cc1 | <10 |

same assay, conditions: Aspergillus flavus, NCIM 524

| MIC [µg/mL] | Structure (SMILES) |
| --- | --- |
| 25 (≈ 62.7 µM) | CCSc1ccc(OCc2nnc3sc(-c4ccc(OC)cc4)nn23)cc1 |
| 6.25 (≈ 17 µM) | CSc1ccc(OCc2nnc3sc(-c4ccc(C)cc4)nn23)cc1 |
| 25 (≈ 57.5 µM) | CS(=O)(=O)c1ccc(OCc2nnc3n2N=C(c2ccc(Cl)cc2)CS3)cc1 |

tested on: Aspergillus fumigatus; assay: Antifungal activity against Aspergillus fumigatus NCIM 902; type: functional; settings: not given

| Structure (SMILES) | inhibition zone (IZ) [mm] |
| --- | --- |
| CCSc1ccc(OCc2nnc3sc(-c4ccc(OC)cc4)nn23)cc1 | <10 |
| CSc1ccc(OCc2nnc3sc(-c4ccc(C)cc4)nn23)cc1 | 16 |
| CS(=O)(=O)c1ccc(OCc2nnc3n2N=C(c2ccc(Cl)cc2)CS3)cc1 | <10 |

same assay, conditions: Aspergillus fumigatus, NCIM 902

| MIC [µg/mL] | Structure (SMILES) |
| --- | --- |
| 25 (≈ 62.7 µM) | CCSc1ccc(OCc2nnc3sc(-c4ccc(OC)cc4)nn23)cc1 |
| 6.25 (≈ 17 µM) | CSc1ccc(OCc2nnc3sc(-c4ccc(C)cc4)nn23)cc1 |
| 25 (≈ 57.5 µM) | CS(=O)(=O)c1ccc(OCc2nnc3n2N=C(c2ccc(Cl)cc2)CS3)cc1 |

tested on: Talaromyces marneffei; assay: Antifungal activity against Penicillium marneffei; type: functional; settings: not given; summary of the method: as §2

| Structure (SMILES) | inhibition zone (IZ) [mm] |
| --- | --- |
| CCSc1ccc(OCc2nnc3sc(-c4ccc(OC)cc4)nn23)cc1 | <10 |
| CSc1ccc(OCc2nnc3sc(-c4ccc(C)cc4)nn23)cc1 | 16 |
| CS(=O)(=O)c1ccc(OCc2nnc3n2N=C(c2ccc(Cl)cc2)CS3)cc1 | <10 |

same assay, conditions: Talaromyces marneffei

| MIC [µg/mL] | Structure (SMILES) |
| --- | --- |
| 25 (≈ 62.7 µM) | CCSc1ccc(OCc2nnc3sc(-c4ccc(OC)cc4)nn23)cc1 |
| 6.25 (≈ 17 µM) | CSc1ccc(OCc2nnc3sc(-c4ccc(C)cc4)nn23)cc1 |
| 25 (≈ 57.5 µM) | CS(=O)(=O)c1ccc(OCc2nnc3n2N=C(c2ccc(Cl)cc2)CS3)cc1 |

tested on: Trichophyton benhamiae; assay: Antifungal activity against Trichophyton mentagrophytes; type: functional, Arthroderma benhamiae; settings: not given; summary of the method: as §2

| Structure (SMILES) | inhibition zone (IZ) [mm] |
| --- | --- |
| CCSc1ccc(OCc2nnc3sc(-c4ccc(OC)cc4)nn23)cc1 | <10 |
| CSc1ccc(OCc2nnc3sc(-c4ccc(C)cc4)nn23)cc1 | 16 |
| CS(=O)(=O)c1ccc(OCc2nnc3n2N=C(c2ccc(Cl)cc2)CS3)cc1 | < 10 |

same assay, conditions: Trichophyton benhamiae

| MIC [µg/mL] | Structure (SMILES) |
| --- | --- |
| 25 (≈ 62.7 µM) | CCSc1ccc(OCc2nnc3sc(-c4ccc(OC)cc4)nn23)cc1 |
| 6.25 (≈ 17 µM) | CSc1ccc(OCc2nnc3sc(-c4ccc(C)cc4)nn23)cc1 |
| 25 (≈ 57.5 µM) | CS(=O)(=O)c1ccc(OCc2nnc3n2N=C(c2ccc(Cl)cc2)CS3)cc1 |
